A selection: hits, their analogues and other compounds. The true share with any hit is near 0.27%.
Bim-Bcl-B: disrupts Bim peptide binding to human Bcl-B; Q9HD36; bead-based flow cytometry; inhibition, % at 10 µM; hit rate 0.073% among 190,000;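 also: 0% = tracer peptide without compound and 100% = reference inhibitor peptide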
MDM2 E3 inh: inhibitors of human Mdm2 E3 ubiquitin ligase; Q00987; cell-based MDM2 ubiquitination luciferase reporter, 2 h; 0 = plate control, 100 = twice control, blank-subtracted; signal enhancement, % at 5 µM; hit rate 0.11% among 210,000;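 active = signal enhancement of 30% or more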;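 also: luminescence tracks abundance of the self-degrading MDM2-luciferase fusion protein; higher signal means inhibition of MDM2 E3 ligase activity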
Target sequence (Q00987 whole entry, looked up, the tested form may be a part): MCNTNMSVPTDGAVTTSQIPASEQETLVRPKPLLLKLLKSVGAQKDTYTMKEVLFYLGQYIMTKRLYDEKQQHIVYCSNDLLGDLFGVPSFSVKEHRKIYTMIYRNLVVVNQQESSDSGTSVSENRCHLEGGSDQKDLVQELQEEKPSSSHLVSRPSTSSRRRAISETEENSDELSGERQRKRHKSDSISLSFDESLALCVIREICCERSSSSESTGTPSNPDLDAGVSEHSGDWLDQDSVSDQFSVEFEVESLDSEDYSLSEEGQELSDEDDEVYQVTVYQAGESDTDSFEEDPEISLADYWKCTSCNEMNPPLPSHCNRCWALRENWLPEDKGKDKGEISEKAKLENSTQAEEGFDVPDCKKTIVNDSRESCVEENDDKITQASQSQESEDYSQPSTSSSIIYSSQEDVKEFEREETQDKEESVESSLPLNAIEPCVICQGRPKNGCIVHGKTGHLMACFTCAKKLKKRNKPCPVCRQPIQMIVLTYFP
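System: stable MDM2–luciferase fusion reporter cells / Input: 2000 cells seeded into each well / Schedule: 4 h settle plus 2 h compound, 37 °C / Compound: single-point 5 µM / Buffer or medium: cells held in DMEM / Benchmarks: control and blank well means / Evaluation: percent signal gain over controls, blank-subtracted / Measured by: luciferase luminescence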
Bim-Bcl-W: inhibitors of Bim-Bcl-W interaction, human; inhibition, % at 10 µM; bead-based flow cytometry, Bim peptide-Bcl-W binding; hit rate 0.02% among 190,000;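 also: 0% = bound tracer without compound and 100% = peptide blocker; higher means less fluorescent Bim peptide bound to Bcl-W beads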
Bcl-2 Bim block: disrupts Bim peptide binding to human Bcl-2; AID 950; inhibition, % at 10 µM; Bead-based flow cytometry, Bim peptide-Bcl-2 binding; P10415; hit rate 0.06% among 190,000; in the data active = inhibition above about 40%;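 also: 0% = no compound wells with probe peptide and 100% = reference peptide inhibitor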
Bfl-1 Bim block: human Bim-Bfl-1 interaction inhibition; hit rate 0.12% among 190,000; AID 1008; Bead-based flow cytometry, Bim-Bfl-1 binding inhibition; Q16548; inhibition, % at 10 µM;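 also: 0% = wells without compound plus tracer and 100% = blocker peptide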
Target sequence (Q16548 whole entry, looked up): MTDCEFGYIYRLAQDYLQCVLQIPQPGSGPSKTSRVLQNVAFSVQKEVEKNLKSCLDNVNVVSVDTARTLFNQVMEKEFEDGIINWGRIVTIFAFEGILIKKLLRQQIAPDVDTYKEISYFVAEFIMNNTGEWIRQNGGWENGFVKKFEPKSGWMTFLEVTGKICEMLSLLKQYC
Bcl-XL Bim block: inhibitors of Bim-Bcl-XL interaction, human. Q07817. Bim peptide-Bcl-XL binding, bead flow cytometry, fluorescence. inhibition, % at 10 µM. hit rate 0.04% among 190,000. AID 1007
* = called active by the depositor. Rule as the data show it, unless noted: active = inhibition above about 40%.

For COc1ccc(Nc2nc(N3CCCC3)c3ccccc3n2)cc1 the results were Bim-Bcl-B 6.0, MDM2 E3 inh 8.1, Bim-Bcl-W 0.0, Bcl-2 Bim block 5.0, Bfl-1 Bim block 5.0 and Bcl-XL Bim block 3.0.
`COc1ccc(/C=C2\N=C(c3ccccc3)NNC2=O)cc1` gave MDM2 E3 inh -4.5.
`Cc1ccccc1NC(=O)c1sc2nc3c(c(-c4ccco4)c2c1N)CCC3` gave Bim-Bcl-B 2.0, MDM2 E3 inh -27.5, Bim-Bcl-W 8.0, Bcl-2 Bim block 5.0, Bfl-1 Bim block 2.0 and Bcl-XL Bim block 6.0.
`CN1C(C(=O)NCc2cccc(Br)c2)CC2Cn3c(nc4cc(Cl)c(Cl)cc43)C21` (configuration not stated) gave MDM2 E3 inh 1.3.
For CCOc1ccc(/C=C/C(=O)c2cc(Br)ccc(=O)c2O)cc1 the results were Bim-Bcl-B -13.0, MDM2 E3 inh 15.6, Bim-Bcl-W 21.0, Bcl-2 Bim block 28.0, Bfl-1 Bim block 42.0* and Bcl-XL Bim block 21.0.
`O=C(CCl)Nc1cccc2ncccc12` gave Bim-Bcl-B 57.0*, MDM2 E3 inh 0.3, Bim-Bcl-W 25.0, Bcl-2 Bim block 25.0, Bfl-1 Bim block 21.0 and Bcl-XL Bim block 34.0.
Screening CCN=c1scc(C)n1/N=C/c1cc(Br)c(O)c(Br)c1 returned Bim-Bcl-B -5.0, MDM2 E3 inh -4.7, Bim-Bcl-W -3.0, Bcl-2 Bim block -2.0, Bfl-1 Bim block -5.0 and Bcl-XL Bim block -2.0.
COc1ccc(OCC(=O)Nc2cccc3ncccc23)cc1 was read as Bim-Bcl-B 5.0, MDM2 E3 inh -7.7, Bim-Bcl-W 2.0, Bcl-2 Bim block 4.0, Bfl-1 Bim block 0.0 and Bcl-XL Bim block 2.0.
CCOC(=O)CNC(=O)CSc1nnc(NC(=O)c2ccccc2Cl)s1 was read as Bim-Bcl-B -2.0, MDM2 E3 inh -4.7, Bim-Bcl-W -2.0, Bcl-2 Bim block -1.0, Bfl-1 Bim block -3.0 and Bcl-XL Bim block -3.0.
COc1cc2[nH]c(=S)nc(NC3CCCCCC3)c2cc1OC was read as Bim-Bcl-B 15.0, MDM2 E3 inh 2.4, Bim-Bcl-W 17.0, Bcl-2 Bim block 6.0, Bfl-1 Bim block 5.0 and Bcl-XL Bim block 26.0.
For COc1ccc(OC)c(CNn2c(-c3ccccc3F)nc3ccccc3c2=O)c1 the results were Bim-Bcl-B -5.0, MDM2 E3 inh 42.6*, Bim-Bcl-W 0.0, Bcl-2 Bim block -5.0, Bfl-1 Bim block -4.0 and Bcl-XL Bim block -5.0.
Screening CN(C(=O)c1cccc(COc2ccc(Cl)cc2Cl)c1)c1ccccc1 returned Bim-Bcl-B -3.0, MDM2 E3 inh 45.7*, Bim-Bcl-W -1.0, Bcl-2 Bim block -7.0, Bfl-1 Bim block -2.0 and Bcl-XL Bim block -6.0.
O=[N+]([O-])c1cc(Cl)ccc1N1CCCC1 was read as Bim-Bcl-B -2.0, MDM2 E3 inh -2.1, Bim-Bcl-W 0.0, Bcl-2 Bim block -2.0, Bfl-1 Bim block -9.0 and Bcl-XL Bim block 0.0.
For CCC(=O)NC(=S)NNC(=O)c1ccc(O)cc1 the results were Bim-Bcl-B -22.0, MDM2 E3 inh -3.3, Bim-Bcl-W 0.0, Bcl-2 Bim block -2.0, Bfl-1 Bim block -4.0 and Bcl-XL Bim block -5.0.
For O=S(=O)(Nc1ncccn1)c1ccc(NC(=S)NCc2cccnc2)cc1 the results were Bim-Bcl-B -2.0, MDM2 E3 inh -0.5, Bim-Bcl-W 0.0, Bcl-2 Bim block 0.0, Bfl-1 Bim block -8.0 and Bcl-XL Bim block -2.0.
CCCCc1noc(-c2c(-c3ccccc3Cl)noc2C)n1 was read as Bim-Bcl-B -5.0, MDM2 E3 inh -3.5, Bim-Bcl-W -1.0, Bcl-2 Bim block -1.0, Bfl-1 Bim block -3.0 and Bcl-XL Bim block 0.0.
`CN1C(C(=O)NCc2cccc(Br)c2)CC2Cn3c(nc4cc5ccccc5cc43)C21` (configuration not stated) gave MDM2 E3 inh 31.4*.
O=C(Cc1ccc(-n2c(=O)c3ccccc3n(Cc3ccccc3Cl)c2=O)cc1)NCC1CCCO1 (configuration not stated) was read as Bim-Bcl-B 0.0, MDM2 E3 inh 30.4*, Bim-Bcl-W -2.0, Bcl-2 Bim block -3.0, Bfl-1 Bim block -3.0 and Bcl-XL Bim block -1.0.
COc1ccc(CCNc2nc(=S)[nH]c3cc(OC)c(OC)cc23)cc1OC was read as Bim-Bcl-B 10.0, MDM2 E3 inh -9.9, Bim-Bcl-W 28.0, Bcl-2 Bim block 14.0, Bfl-1 Bim block 14.0 and Bcl-XL Bim block 48.0*.
Screening COCCN=c1scc(-c2ccccc2)n1/N=C/c1c[nH]c2ccccc12 returned Bim-Bcl-B -13.0, MDM2 E3 inh 1.7, Bim-Bcl-W -6.0, Bcl-2 Bim block -8.0, Bfl-1 Bim block -15.0 and Bcl-XL Bim block -10.0.
CCC1(c2ccc(Cl)cc2)NC(=O)N(Cc2ccc(C(=O)OC)cc2)C1=O (configuration not stated) was read as Bim-Bcl-B 0.0, MDM2 E3 inh -3.8, Bim-Bcl-W 2.0, Bcl-2 Bim block -2.0, Bfl-1 Bim block -3.0 and Bcl-XL Bim block 1.0.
`O=C(NCCc1ccccc1)C1CCN(C2CCN(C(=O)CC3=CCCCC3)CC2)CC1` gave Bim-Bcl-B -8.0, MDM2 E3 inh -4.2, Bim-Bcl-W -8.0, Bcl-2 Bim block -3.0, Bfl-1 Bim block -7.0 and Bcl-XL Bim block 0.0.
Screening CCn1cc(C(=O)NCc2ccccc2OC)c(=O)c2cc(S(=O)(=O)N(C)C)ccc21 returned Bim-Bcl-B -7.0, MDM2 E3 inh 36.8*, Bim-Bcl-W 0.0, Bcl-2 Bim block -7.0, Bfl-1 Bim block -10.0 and Bcl-XL Bim block -5.0.
CNc1nc2ccccc2n1/N=C/c1cccc(OC)c1OC was read as MDM2 E3 inh -4.7, Bim-Bcl-W 29.0, Bcl-2 Bim block 92.0* and Bcl-XL Bim block 38.0.
Screening CCOC(=O)c1nc2c(ccc3ccccc32)cc1C returned MDM2 E3 inh -18.0.
`COc1cc2[nH]c(=S)nc(Nc3ccc(NC(C)=O)cc3)c2cc1OC` gave Bim-Bcl-B 31.0, MDM2 E3 inh -3.5, Bim-Bcl-W 33.0, Bcl-2 Bim block 21.0, Bfl-1 Bim block 29.0 and Bcl-XL Bim block 50.0*.
`CC(=O)OC1C(N2CCCCC2)c2c(ccc(/C=C/C(=O)N3CCCCC3)c2O)OC1(C)C` (configuration not stated) gave Bim-Bcl-B -6.0, MDM2 E3 inh -7.0, Bim-Bcl-W -9.0, Bcl-2 Bim block -5.0, Bfl-1 Bim block -3.0 and Bcl-XL Bim block -2.0.
For Nc1c(C(=O)NCC2CCCO2)sc2nc3c(c(-c4ccco4)c12)CC/C3=C\c1ccco1 (configuration not stated) the results were Bim-Bcl-B 52.0*, MDM2 E3 inh 6.7, Bim-Bcl-W 33.0, Bcl-2 Bim block 65.0*, Bfl-1 Bim block 38.0 and Bcl-XL Bim block 37.0.
`O=C(NCCc1ccccc1)C1CCN(C2CCN(Cc3ccc(CO)o3)CC2)CC1` gave Bim-Bcl-B -4.0, MDM2 E3 inh 37.8*, Bim-Bcl-W -1.0, Bcl-2 Bim block -3.0, Bfl-1 Bim block -2.0 and Bcl-XL Bim block -3.0.
CCN1/C(=C/c2ccc3cc(C)ccc3[n+]2CC)Sc2cc(C)c(C)cc21 was read as Bim-Bcl-B -26.0, MDM2 E3 inh -43.8, Bim-Bcl-W 14.0, Bcl-2 Bim block 40.0*, Bfl-1 Bim block 39.0 and Bcl-XL Bim block 19.0.

Source: PubChem
